This note sets out measurements from ChEMBL document CHEMBL1137010, “Improved peptide prodrugs of 5-ALA for PDT: rationalization of cellular accumulation and protoporphyrin IX production by direct determination of cellular prodrug uptake and prodrug metabolization” (J Med Chem, 2009).

Series [1] deals with PAM212. Description: Drug uptake in mouse PAM212 cells assessed as enhanced PpIX fluorescence at 0.01 mM after 6 hrs. The class given is ADME, cell-based. The conditions noted are these: pam212, 6 h, 10 µM. A digest of the protocol: (§1)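 PAM212 cells were seeded 5 × 10^4/well, grown 48 h, PBS-washed and incubated with drug at 0.01 or 0.1 mM in serum-free medium for 4 or 6 h. Untreated wells gave background and ALA wells served as reference. Well fluorescence: excitation 410 nm, emission 635 nm, scans 600–750 nm. Mean intensity (arbitrary units) after control subtraction, calibrated against rhodamine B.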

In series [2] the test system is PAM212. Description: Drug uptake in mouse PAM212 cells assessed as intracellular 5-aminolaevulinic acid level per mg of protein at 1 mM after 4 hrs. The following applies: pam212, 4 h, 1000 µM. The series is classed as ADME, cell-based.
Series [3] relates to PAM212. Put plainly: Cytotoxicity against mouse PAM212 cells after 24 hrs in absence of 2.5 J/cm2 blue light by MTT assay. The series is classed as functional, cell-based. In a few lines:
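Dark toxicity. PAM212 keratinocytes (RPMI-1640, 10% FCS) were seeded about 5 × 10^4 cells/well and grown 48 h, PBS-washed, then given drug for 4 h without irradiation. Medium was replaced and cells were kept a further 24 h. MTT 1 mg/mL for 3 h, formazan dissolved in DMSO, absorbance at 570 nm.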
Background: Tetrazolium assays rely on reduction of a dye to a coloured formazan, in cell work by metabolically active cells.

The test system of series [4] is PAM212. Put plainly: Drug uptake in mouse PAM212 cells assessed as PpIX production per mg of protein at 1 mM after 4 hrs. The conditions noted are these: pam212, 4 h, 1000 µM. The class given is ADME, cell-based. In a few lines:
(§2)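 Cells (PAM212; A549 in F12K; Caco-2 in EMEM, 37 °C, 5% CO2) were seeded in 100 mm dishes and grown 48 h at 37 °C. After PBS washing they were incubated 4 h at 37 °C with 0.1 or 1 mM drug, washed, lysed 15 min and scraped, then centrifuged at 1800 g for 10 min. Supernatant PpIX was read by fluorescence (410/635 nm) against a PpIX standard curve and normalized to protein by BCA.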

Series [5] is described as follows: Chromatographic hydrophobicity index in methanol solution under isocratic conditions at pH 6.8. The series is classed as physicochemical. A digest of the protocol:
(§3)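 RP-HPLC on a C18 column at 35 °C, 0.7 mL/min. Mobile phase was CH3CN or CH3OH with 50 mM aq ammonium formate (pH 6.8). […], with t0 from uracil and tR measured in duplicate. Six isocratic compositions were chosen so that −1.5 < log k < 0.6, and the index was derived from the linear log k versus organic-fraction relation.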

Series [6] relates to PAM212. Description: Drug uptake in mouse PAM212 cells assessed as enhanced PpIX fluorescence at 0.1 mM after 4 hrs. The series is classed as ADME, cell-based. The conditions noted are these: pam212, 4 h, 100 µM. A digest of the protocol: as §1
The subject of series [7] is PAM212. Put plainly: Drug uptake in mouse PAM212 cells assessed as PpIX production per mg of protein at 0.1 mM after 4 hrs. The series is classed as ADME, cell-based. The following applies: pam212, 4 h, 100 µM. In a few lines:
as §2

Series [8] relates to PAM212. Put plainly: Drug uptake in mouse PAM212 cells assessed as enhanced PpIX fluorescence at 0.1 mM after 6 hrs. The class given is ADME, cell-based. The following applies: pam212, 6 h, 100 µM. A digest of the protocol: as §1
Series [9] relates to PAM212. Put plainly: Drug uptake in mouse PAM212 cells assessed as enhanced PpIX fluorescence at 0.01 mM after 4 hrs. The class given is ADME, cell-based. The following applies: pam212, 4 h, 10 µM. A digest of the protocol: as §1
Series [10] in a line: Chromatographic hydrophobicity index in acetonitrile solution under isocratic conditions at pH 6.8. The class given is physicochemical. A digest of the protocol: as §3
Series [11] has as its system PAM212. Description: Phototoxicity against mouse PAM212 cells assessed as cell viability at 0.01 mM after 4 hrs irradiated with 2.5 J/cm2 blue light by MTT assay relative to control. The class given is functional, cell-based. In a few lines: (§4)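 PAM212 cells were seeded about 5 × 10^4/well, grown 48 h, PBS-washed and incubated 4 h with drug at 0.01, 0.1 or 1 mM. Blue light (peak 420 nm) was delivered at 2.5 J/cm², although the methods section states 1.25 J/cm². Medium was then replaced and cells kept 24 h. MTT 1 mg/mL for 3 h, DMSO, A570; survival as % of non-irradiated drug-treated controls.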

The test system of series [12] is PAM212. Put plainly: Phototoxicity against mouse PAM212 cells assessed as cell viability at 0.1 mM after 4 hrs irradiated with 2.5 J/cm2 blue light by MTT assay relative to control. The conditions noted are these: PAM212, light or radiation study, read-out: Activity. The class given is functional. In a few lines:
as §4

For series [13], the system named is PAM212. Description: Drug uptake in mouse PAM212 cells assessed as intracellular 5-aminolaevulinic acid level per mg of protein at 0.1 mM after 4 hrs. The class given is ADME, cell-based. The following applies: pam212, 4 h, 100 µM.
The subject of series [14] is Caco-2. Description: Drug uptake in human Caco-2 cells assessed as intracellular 5-aminolaevulinic acid level per mg of protein at 1 mM after 4 hrs. The series is classed as ADME, cell-based. The conditions noted are these: caco-2, 4 h, 1000 µM.
In series [15] the test system is A549. Description: Drug uptake in human A549 cells assessed as intracellular 5-aminolaevulinic acid level per mg of protein at 0.1 mM after 4 hrs. The following applies: a549, 4 h, 100 µM. The class given is ADME, cell-based.
For series [16], the system named is Caco-2. Description: Drug uptake in human Caco-2 cells assessed as PpIX production per mg of protein at 1 mM after 4 hrs. The conditions noted are these: caco-2, 4 h, 1000 µM. The series is classed as ADME, cell-based. A digest of the protocol:
as §2

In series [17] the test system is A549. Put plainly: Drug uptake in human A549 cells assessed as PpIX production per mg of protein at 0.1 mM after 4 hrs. The conditions noted are these: a549, 4 h, 100 µM. The series is classed as ADME, cell-based. In a few lines: as §2

Molecules are shown by their SMILES. The source made the active and inactive calls. The calls are words filed in the database; no cut-off is given here.

Regarding `COC(=O)CCC(=O)CNC(=O)[C@H](CCSC)NC(C)=O`, the Drug uptake result in [1] is “Active”; in series [2] it was 13.2 µg/mg; in series [4] it was 295 ng/mg; in series [6], “Active”; in series [7] it was 315 ng/mg; in series [8], “Active”. Moreover, the Drug uptake result was “Active” in series [9] and 3.28 µg/mg in series [13]. In series [3], the result was inactive. For the same compound, the CHI in series [5] came to 41.4; in series [10] it was 28.89. In series [11], the result was Active. In addition, in series [12], the viability at 100 µM was found to be 3%.

For `COC(=O)CCC(=O)CNC(=O)[C@H](Cc1ccccc1)NC(C)=O`, the Drug uptake result was “Active” in [1]; 13.7 µg/mg in series [2]; 11.9 µg/mg in [14]; 295 ng/mg in [4]; 0.38 µg/mg in series [15]; “Active” in series [6]. Moreover, the Drug uptake in [7] is 313 ng/mg; in series [8] it was “Active”; in series [9], “Active”; in [16], 594 ng/mg; in [17], 4.42 ng/mg; in series [13], 2.9 µg/mg. Besides, the result in [3] was inactive. In addition, the CHI in series [5] is on record as 52.96; in series [10] it was 34.71. Further, in [11], the result was Active. In addition, in [12], the viability at 100 µM was 3%.

For `COC(=O)CCC(=O)CNC(=O)[C@H](CC(C)C)NC(C)=O`, the Drug uptake result in series [1] was “Active”; in series [2], 12.2 µg/mg; in series [14], 6.54 µg/mg; in series [4], 290 ng/mg; in series [15], 0.2 µg/mg; in series [6], “Active”. Also, the Drug uptake in series [7] was 276 ng/mg; in [8], “Active”; in series [9] it was “Active”; in series [16], 612 ng/mg; in [17], 5.91 ng/mg; in series [13], 2.8 µg/mg. Moreover, the result in [3] was inactive. Moreover, the CHI in [5] is given as 50.92; in series [10], 36.67. In addition, the viability at 100 µM in series [12] amounted to 3%.
